From ChEMBL document CHEMBL3120124, “Lead optimization of HMBA to develop potent HEXIM1 inducers” (Bioorg Med Chem Lett, 2014)

What was measured:
[1] = biological target: T1, Protein HEXIM1 (Homo sapiens) (UniProt O94992); experiment: Induction of HEXIM1 protein expression in human LNCAP cells at 500 uM after 24 hrs by Western blotting analysis relative to control; type: cell-based
T1 sequence (whole entry): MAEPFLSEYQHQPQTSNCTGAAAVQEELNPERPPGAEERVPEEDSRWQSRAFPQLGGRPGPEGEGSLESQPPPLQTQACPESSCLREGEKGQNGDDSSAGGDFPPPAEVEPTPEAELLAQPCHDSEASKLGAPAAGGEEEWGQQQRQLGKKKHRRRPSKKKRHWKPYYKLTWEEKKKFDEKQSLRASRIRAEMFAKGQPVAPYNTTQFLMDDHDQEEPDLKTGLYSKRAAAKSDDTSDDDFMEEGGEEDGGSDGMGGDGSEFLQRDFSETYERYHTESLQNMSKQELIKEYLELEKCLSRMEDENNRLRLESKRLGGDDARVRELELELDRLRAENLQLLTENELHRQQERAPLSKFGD
Method in brief: (§1)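 LNCaP prostate cancer cells were treated for 24 h with vehicle, HMBA (5 mM; positive control) or analog at 500 μM, and selected analogs also at 100 μM. HEXIM1 was assessed by Western blot of cell extracts using a HEXIM1 antibody, with β-actin as loading control. Band intensities were quantified by densitometry. Representative of three independent experiments.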

[2] = Solubility of the compound in water; type: physicochemical
Method in brief: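 Aqueous solubility was judged by the absence of precipitation in LNCaP cell culture medium at 100 μM.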

[3] = biological target: T1, Protein HEXIM1 (Homo sapiens); experiment: Induction of HEXIM1 protein expression in human LNCAP cells after 24 hrs by Western blotting analysis; type: cell-based
[4] = biological target: T1, Protein HEXIM1 (Homo sapiens); experiment: Induction of HEXIM1 protein expression in human LNCAP cells at 100 uM after 24 hrs by Western blotting analysis relative to control; type: cell-based; method in brief: as §1
[5] = biological target: T1, Protein HEXIM1 (Homo sapiens); experiment: Induction of HEXIM1 protein expression in human LNCAP cells at 5 mM after 24 hrs by Western blotting analysis relative to control; type: cell-based
[6] = biological target: T1, Protein HEXIM1 (Homo sapiens); experiment: Induction of HEXIM1 protein expression in human LNCAP cells at 1 mM after 24 hrs by Western blotting analysis relative to control; type: cell-based
[7] = biological target: T1, Protein HEXIM1 (Homo sapiens); experiment: Induction of HEXIM1 protein expression in human LNCAP cells at 0.5 mM after 24 hrs by Western blotting analysis relative to control; type: cell-based; method in brief: as §1
LNCaP = experiment: Cytotoxicity against human LNCAP cells assessed as change in cell morphology at 500 uM; type: cell-based
[8] = biological target: T1, Protein HEXIM1 (Homo sapiens); experiment: Induction of HEXIM1 protein expression in human LNCAP cells at 0.05 mM after 24 hrs by Western blotting analysis relative to control; type: cell-based
[9] = biological target: T1, Protein HEXIM1 (Homo sapiens); experiment: Induction of HEXIM1 protein expression in human LNCAP cells at 0.1 mM after 24 hrs by Western blotting analysis relative to control; type: cell-based

## CCCC(=O)NCCCCCCNC(=O)CCC
[1]
  fold change (FC): 4.89
[2]
  solubility: > 100 µM
[3]
  Activity: Dose-dependent effect
[4]
  fold change (FC): 1.23

## CS(=O)(=O)NCC1CCC(CNS(C)(=O)=O)CC1 (configuration not stated)
[1]
  fold change (FC): 1.24

## CC(=O)NCCCCCCNC(=O)c1ccc(Cl)c([N+](=O)[O-])c1
[1]
  fold change (FC): 0.08

## CC(=O)NCc1ccc(CNC(C)=O)cc1
[1]
  fold change (FC): 0.4

## CC(=O)NCCCCCCNC(C)=O
[5]
  fold change (FC): 2.21
[6]
  fold change (FC): 23.6
[7]
  fold change (FC): 8.15

## CN(C1CCC(N(C)S(C)(=O)=O)CC1)S(C)(=O)=O (configuration not stated)
[1]
  fold change (FC): 1.27
[2]
  solubility: > 100 µM
[4]
  fold change (FC): 1.22

## COc1ccc(C(=O)NCCCCCCNC(C)=O)cc1
[1]
  fold change (FC): 1.93
LNCaP
  Activity: Toxic

## CC(=O)N(C)C1CCC(N(C)C(C)=O)CC1 (configuration not stated)
[1]
  fold change (FC): 3.09
[2]
  solubility: > 100 µM
[4]
  fold change (FC): 0.43

## CC(=O)N(C)CCCCCCN(C)C(C)=O
[1]
  fold change (FC): 0.25

## CC(=O)NC1CCC(NC(C)=O)CC1 (configuration not stated)
[1]
  fold change (FC): 1.88
[2]
  solubility: > 100 µM
[4]
  fold change (FC): 0.06

## CN(CCCCCCN(C)S(C)(=O)=O)S(C)(=O)=O
[1]
  fold change (FC): 0.97
[2]
  solubility: > 100 µM
[4]
  fold change (FC): 1.55

## CC(=O)N(C)Cc1ccc(CN(C)C(C)=O)cc1
[1]
  fold change (FC): 2.2
[2]
  solubility: > 100 µM
[4]
  fold change (FC): 3.8

## CC(=O)N(C)CCCN(C)C(C)=O
[1]
  fold change (FC): 0.44

## CN(CC1CCC(CN(C)S(C)(=O)=O)CC1)S(C)(=O)=O (configuration not stated)
[1]
  fold change (FC): 3.09
[2]
  solubility: > 100 µM
[4]
  fold change (FC): 0.41

## CN(Cc1ccc(CN(C)S(C)(=O)=O)cc1)S(C)(=O)=O
[1]
  fold change (FC): 1.39
[2]
  solubility: > 100 µM
[4]
  fold change (FC): 2

## CS(=O)(=O)NC1CCC(NS(C)(=O)=O)CC1 (configuration not stated)
[1]
  fold change (FC): 0.67

## O=C(NCCCCCCNC(=O)c1ccccc1)c1ccccc1
[1]
  fold change (FC): 0.46

## CC(=O)NCCCCCNC(C)=O
[1]
  fold change (FC): 0.12

## CN(CCCCCN(C)S(C)(=O)=O)S(C)(=O)=O
[1]
  fold change (FC): 0.05

## CS(=O)(=O)NCCCCCNS(C)(=O)=O
[1]
  fold change (FC): 0.22

## CC(=O)N(C)CCCCCN(C)C(C)=O
[1]
  fold change (FC): 0.05

## CC(=O)NCCCNC(C)=O
[1]
  fold change (FC): 0.68

## CCC(=O)NCCCCCCNC(=O)CC
[1]
  fold change (FC): 4.45
[2]
  solubility: > 100 µM
[3]
  Activity: Dose-dependent effect
[4]
  fold change (FC): 1.34

## CC(=O)NCCCCCCNC(=O)Oc1ccc(-c2ccccc2)cc1
[1]
  fold change (FC): 1.07
[2]
  solubility: > 100 µM
[4]
  fold change (FC): 0.61

## CN(CCCN(C)S(C)(=O)=O)S(C)(=O)=O
[1]
  fold change (FC): 2.86
[2]
  solubility: > 100 µM
[4]
  fold change (FC): 0.67

## CC(=O)N(C)CC1CCC(CN(C)C(C)=O)CC1 (configuration not stated)
[1]
  fold change (FC): 1.38

## CS(=O)(=O)NCCCCCCNS(C)(=O)=O
[1]
  fold change (FC): 0.31

## CS(=O)(=O)NCc1ccc(CNS(C)(=O)=O)cc1
[1]
  fold change (FC): 0.16

## COc1ccc(CC(=O)NCCCCCCNC(C)=O)cc1
[1]
  fold change (FC): 2.8
[8]
  fold change (FC): 1.72
[9]
  fold change (FC): 12.6
[7]
  fold change (FC): 26.6
[2]
  solubility: > 100 µM
[3]
  Activity: Dose-dependent effect
[4]
  fold change (FC): 1.16

## CC(=O)NCC1CCC(CNC(C)=O)CC1 (configuration not stated)
[1]
  fold change (FC): 2.14
LNCaP
  Activity: Toxic

## CS(=O)(=O)NCCCNS(C)(=O)=O
[1]
  fold change (FC): 4.45
[2]
  solubility: > 100 µM
[4]
  fold change (FC): 0.21
